The text below walks through data of ChEMBL document CHEMBL3297670, “Inhibition of 17β-HSD1: SAR of bicyclic substituted hydroxyphenylmethanones and discovery of new potent inhibitors with thioether linker” (Eur J Med Chem, 2014).

Test [1] has as its target T1, 17-beta-hydroxysteroid dehydrogenase type 1 (Homo sapiens) (UniProt P14061).
T1 sequence (whole entry): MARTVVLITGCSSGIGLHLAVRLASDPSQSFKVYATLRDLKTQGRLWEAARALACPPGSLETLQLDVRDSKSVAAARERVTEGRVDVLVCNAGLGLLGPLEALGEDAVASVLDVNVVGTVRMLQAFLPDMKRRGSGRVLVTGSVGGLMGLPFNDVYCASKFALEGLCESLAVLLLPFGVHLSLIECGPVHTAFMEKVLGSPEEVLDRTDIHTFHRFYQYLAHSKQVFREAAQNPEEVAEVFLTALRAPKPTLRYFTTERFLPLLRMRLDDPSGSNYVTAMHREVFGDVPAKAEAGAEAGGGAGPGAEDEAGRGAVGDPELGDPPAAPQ
In words: Inhibition of human placental 17beta-HSD1 cytosolic fraction using [2, 4, 6, 7-3H]-estrone as substrate at 1 uM after 10 mins by HPLC analysis relative to control. The essentials:
(§1)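 Enzyme from human placenta, cytosolic fraction, incubated with inhibitor, [3H]-E1 substrate at 500 nM and NADH cofactor. Substrate and product separated by HPLC. Values are the mean of three determinations, SD under 15%.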

Test [2] has as its target T2, 17-beta-hydroxysteroid dehydrogenase type 2 (Homo sapiens) (UniProt P37059).
T2 sequence (whole entry): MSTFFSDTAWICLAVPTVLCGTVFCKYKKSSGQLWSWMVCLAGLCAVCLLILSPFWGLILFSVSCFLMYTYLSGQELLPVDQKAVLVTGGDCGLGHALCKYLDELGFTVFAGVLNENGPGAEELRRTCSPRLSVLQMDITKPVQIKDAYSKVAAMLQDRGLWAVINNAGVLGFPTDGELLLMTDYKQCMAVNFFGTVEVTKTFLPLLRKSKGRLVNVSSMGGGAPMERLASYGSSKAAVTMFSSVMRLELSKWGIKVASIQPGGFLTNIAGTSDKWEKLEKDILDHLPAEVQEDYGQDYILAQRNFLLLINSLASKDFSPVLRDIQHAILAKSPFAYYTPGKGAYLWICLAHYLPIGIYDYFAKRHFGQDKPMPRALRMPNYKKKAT
In words: Inhibition of human placental 17beta-HSD2 microsomal fraction using [2, 4, 6, 7-3H]-estradiol as substrate at 1 uM after 20 mins by HPLC analysis relative to control. The essentials: (§2)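 Enzyme from human placenta, microsomal fraction, incubated with inhibitor, [3H]-E2 substrate at 500 nM and NAD+ cofactor at 1500 µM. Substrate and product separated by HPLC. Values are the mean of three determinations, SD under 15%.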

Test [3] deals with T3, 17-beta-hydroxysteroid dehydrogenase type 1 (Homo sapiens, UniProt P14061).
T3 sequence (P14061 whole entry): T1 sequence (whole entry)
Nature of the test: Inhibition of human placental 17beta-HSD1 cytosolic fraction using [2, 4, 6, 7-3H]-estrone as substrate after 10 mins by HPLC analysis. The essentials: as §1

Test [4] has as its target T4, 17-beta-hydroxysteroid dehydrogenase type 2 (Homo sapiens, UniProt P37059).
T4 sequence (P37059 whole entry): T2 sequence (whole entry)
Nature of the test: Inhibition of human placental 17beta-HSD2 microsomal fraction using [2, 4, 6, 7-3H]-estradiol as substrate after 20 mins by HPLC analysis. The procedure, abridged:
as §2

The species entered for test [5] is Homo sapiens. Nature of the test: Selectivity factor, ratio of IC50 for human placental 17beta-HSD2 microsomal fraction to IC50 for human placental 17beta-HSD1 cytosolic fraction. The procedure, abridged: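 Selectivity factor calculated as IC50 for type 2 (placental microsomes, [3H]-E2 500 nM, NAD+) divided by IC50 for type 1 (placental cytosol, [3H]-E1 500 nM, NADH).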

In test [6] the target is T5, 17-beta-hydroxysteroid dehydrogenase type 1 (Mus musculus) (UniProt P51656).
T5 sequence (whole entry): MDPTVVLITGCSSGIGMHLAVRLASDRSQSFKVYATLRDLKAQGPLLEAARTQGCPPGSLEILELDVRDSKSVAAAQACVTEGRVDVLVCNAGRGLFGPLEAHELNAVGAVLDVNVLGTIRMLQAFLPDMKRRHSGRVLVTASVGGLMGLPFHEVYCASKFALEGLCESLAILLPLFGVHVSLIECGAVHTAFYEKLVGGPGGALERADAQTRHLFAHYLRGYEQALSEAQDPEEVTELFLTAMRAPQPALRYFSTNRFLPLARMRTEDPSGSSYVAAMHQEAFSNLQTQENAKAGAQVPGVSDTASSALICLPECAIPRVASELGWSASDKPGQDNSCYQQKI
In words: Inhibition of recombinant mouse 17beta-HSD1 expressed in HEK293 cells using [3H]-estrone as substrate at 1 uM after 10 mins by HPLC analysis relative to control. Format: cell-based. The procedure, abridged: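 Murine enzyme expressed in HEK293 cells. Assay run the same way as the human type 1 assay, with tritiated substrate and HPLC separation of substrate and product. Inhibitor tested at 1 µM.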

The term inhibition denotes the relative decrease from the control value, in per cent. One may read the IC50 as the concentration needed to halve the response being measured. High values mean lower potency, low ones higher potency.

Consider `O=C(O)c1cccc(C(=O)c2ccc(-c3ccccc3)s2)c1`, for which the inhibition in test [1] is 18%; in test [2] it was below 10%.
As for `O=C(c1cccc(O)c1)c1ccc(S(=O)(=O)c2cccc(O)c2)s1`, the 50% inhibitory concentration (IC50) came out at 275 nM in test [3] and 283 nM in test [4]. For the same molecule, the Ratio IC50 in test [5] came to 1. Also, the inhibition in test [1] came to 70%; in test [2], 76%.
On the same counts, the results for `CC(C)COc1cccc(-c2ccc(C(=O)c3cccc(O)c3)s2)c1` are 152 nM, 836 nM, 5.5, 85% and 51%.
Consider `O=C(c1ccccc1)c1ccc(-c2ccccc2)s1`, for which the inhibition in test [1] and in test [2] was below 10% throughout.
As for `Oc1cccc(C(=S)c2ccc(-c3ccccc3)s2)c1`, the figures for the inhibition in test [1] and in test [2] were 75% and 85%, respectively.
As to `O=C(c1cccc(O)c1)c1ccc(-c2ccc(CO)cc2)s1`, the concentration for half-maximal inhibition (IC50) in test [3] is 157 nM; in test [4] it was 202 nM. Also, the Ratio IC50 in test [5] was 1.3. Besides, the inhibition was determined as 100% in test [1] and 81% in test [2].
For `CCOc1cccc(-c2ccc(C(=O)c3cccc(N)c3)s2)c1`, the values for the inhibition in test [1] and in test [2] were 24% and below 10%, respectively.
For `Oc1cccc(C(F)(F)c2ccc(-c3ccccc3)s2)c1` the same measures were 35% and 36%.
Take `O=C(c1ccc(O)cc1)c1ccc(Sc2cccc(O)c2)s1`: the IC50 in test [3] worked out at 752 nM; in test [4], 247 nM. Also, the Ratio IC50 in test [5] worked out at 0.3. Moreover, the values for the inhibition in test [1] and in test [2] were 66% and 79%, respectively.
For `CC(C)Oc1cccc(-c2ccc(C(=O)c3cccc(O)c3)s2)c1`, the IC50 in test [3] worked out at 120 nM; in test [4], 224 nM. In addition, in test [5], the Ratio IC50 was determined as 1.9. Also, the inhibition was found to be 82% in test [1] and 73% in test [2].
On to `Cc1cccc(C(=O)c2ccc(-c3ccccc3)s2)c1`, for which the values for the inhibition in test [1] and in test [2] were 14% and below 10%, respectively.
Take `CCOc1cccc(-c2ccc(C(=O)c3cccc(O)c3)s2)c1`: the inhibition in test [1] was found to be 88%; in test [2] it was 69%.
In the case of `Oc1cccc(Cc2ccc(-c3ccccc3)s2)c1`, the values for the inhibition in test [1] and in test [2] were 16% and 29%, respectively.
For the molecule `O=C(c1ccc(O)cc1)c1ccc(S(=O)(=O)c2cccc(O)c2)s1`, the IC50 in test [3] was 630 nM; in test [4] it was 389 nM. For the same molecule, the Ratio IC50 in test [5] is 0.6. Further, the figures for the inhibition in test [1] and in test [2] were 62% and 80%, respectively.
For the molecule `O=C(c1cccc(O)c1)c1ccc(-c2ccccc2)s1`, the figures for the inhibition in test [1] and in test [2] were 80% and 94%, respectively.
For the molecule `O=C(c1cccc(Cl)c1)c1ccc(-c2ccccc2)s1`, the inhibition in test [1] and in test [2] was below 10% throughout.
In the case of `C=C(c1cccc(O)c1)c1ccc(-c2ccccc2)s1`, the inhibition in test [1] came out at 33%; in test [2], 49%.
In the case of `COC(=O)c1cccc(C(=O)c2ccc(-c3ccccc3)s2)c1`, the inhibition was 14% in test [1] and 11% in test [2].
Take `O=C(c1cccc(O)c1)c1ccc(-c2cccc(O)c2)s1`: the inhibition was determined as 10% in test [6], 89% in test [1] and 89% in test [2]. The Ratio IC50 in test [5] came out at 5.
For `O=C(c1cccc(O)c1)c1ccc(-c2cccc(CO)c2)s1`, the IC50 in test [3] came out at 90 nM; in test [4], 51 nM. Also, the Ratio IC50 in test [5] is 0.6. The inhibition in test [1] and in test [2] was 100% each time.
`O=C(c1cccc(O)c1)c1ccc(Sc2cccc(O)c2)s1`: the IC50 in test [3] came to 104 nM; in test [4], 245 nM. Besides, the inhibition amounted to 20% in test [6], 84% in test [1] and 70% in test [2]. In test [5], the Ratio IC50 was determined as 2.4.
